Series [1] can be described thus: Oral bioavailability in Wistar rat at 10 mg/kg. The conditions noted are these: in vivo. In kind it is ADME, organism-based. Summed up:
(§1)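 Male Wistar rats dosed orally at 10 mg/kg as a suspension in 0.5% methylcellulose/0.5% Tween80.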

The nature of series [2]: Volume of distribution at steady state in Wistar rat at 5 mg/kg, iv. The format is ADME, organism-based. Set-up: dose 5 mg/kg, route intravenous. The settings on record: in vivo, read-out: Vdss. The gist of the method:
(§2)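 Wistar rats given 5 mg/kg i.v. at 2.5 mg/mL in 10% EtOH/30% PEG300/60% solutol.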

The nature of series [3]: Oral bioavailability in Balb/C mouse at 20 mg/kg. The conditions noted are these: in vivo. In kind it is ADME, organism-based. The gist of the method: (§3)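 Balb/C mice dosed by oral gavage at 20 mg/kg as a suspension in 0.5% methylcellulose/0.5% Tween80.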
Series [4] in a line: Volume of distribution at steady state in Balb/C mouse at 5 mg/kg, iv. In kind it is ADME, organism-based. Set-up: dose 5 mg/kg, route intravenous. The settings on record: in vivo, read-out: Vdss. Summed up:
(§4)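 Balb/C mice given 5 mg/kg i.v. at 2.5 mg/mL in 10% EtOH/30% PEG300/60% solutol.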

The test system of series [5] is Mus musculus. Put plainly: Reduction in sensitivity to cold surface in po dosed naive mouse assessed as latency to respond with behavioral queues measured after 40 mins. In kind it is functional, organism-based. Summed up: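 Naive mice (n = 7 per group) gavaged with vehicle (0.5% methylcellulose/0.5% Tween80), 10 or 100 mg/kg. After 40 min acclimation at room temperature, each mouse was placed on a −5 °C Peltier cold plate for up to 2 min. Latency to first jump, brisk hindpaw lift or flick/lick was recorded.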

Series [6] concerns the target T1, Transient receptor potential cation channel subfamily A member 1 (Homo sapiens, UniProt O75762). Put plainly: Antagonist activity at human TRPA1 expressed in CHO-TREX cells assessed as inhibition of allyl isothiocyanate-induced calcium flux incubated 10 mins prior to allyl isothiocyanate addition by FLIPR assay relative to control. In kind it is cell-based. Summed up: (§5)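 TRPA1-expressing CHO-TREX cells, channel expression induced with tetracycline (0.5 µg/mL human, 1 µg/mL mouse or rat). Cells loaded with Fluo4-AM for 90 min at room temperature, washed, then test agent added in HBSS/20 mM HEPES/2.5 mM probenecid/0.1% BSA. Agonist added 10 min later at EC80: human cinnamaldehyde 30 µM, AITC 2.5 µM, dibenzoxazepine-carboxamide 5 nM; rat and mouse cinnamaldehyde 40 µM. FLIPR calcium flux; mean of triplicates fitted to sigmoidal dose-response curves.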

Series [7] deals with Transient receptor potential cation channel subfamily A member 1 (Mus musculus) (UniProt Q8BLA8). Put plainly: (§6) Antagonist activity at mouse TRPA1 expressed in CHO-TREX cells assessed as inhibition of cinnamaldehyde-induced calcium flux incubated 10 mins prior to cinnamaldehyde addition by FLIPR assay relative to control. In kind it is cell-based. Also on record: concentration or dose not given beside the values. The gist of the method: as §5
Transient receptor potential cation channel subfamily A member 1 (Mus musculus), sequence (Q8BLA8 whole entry): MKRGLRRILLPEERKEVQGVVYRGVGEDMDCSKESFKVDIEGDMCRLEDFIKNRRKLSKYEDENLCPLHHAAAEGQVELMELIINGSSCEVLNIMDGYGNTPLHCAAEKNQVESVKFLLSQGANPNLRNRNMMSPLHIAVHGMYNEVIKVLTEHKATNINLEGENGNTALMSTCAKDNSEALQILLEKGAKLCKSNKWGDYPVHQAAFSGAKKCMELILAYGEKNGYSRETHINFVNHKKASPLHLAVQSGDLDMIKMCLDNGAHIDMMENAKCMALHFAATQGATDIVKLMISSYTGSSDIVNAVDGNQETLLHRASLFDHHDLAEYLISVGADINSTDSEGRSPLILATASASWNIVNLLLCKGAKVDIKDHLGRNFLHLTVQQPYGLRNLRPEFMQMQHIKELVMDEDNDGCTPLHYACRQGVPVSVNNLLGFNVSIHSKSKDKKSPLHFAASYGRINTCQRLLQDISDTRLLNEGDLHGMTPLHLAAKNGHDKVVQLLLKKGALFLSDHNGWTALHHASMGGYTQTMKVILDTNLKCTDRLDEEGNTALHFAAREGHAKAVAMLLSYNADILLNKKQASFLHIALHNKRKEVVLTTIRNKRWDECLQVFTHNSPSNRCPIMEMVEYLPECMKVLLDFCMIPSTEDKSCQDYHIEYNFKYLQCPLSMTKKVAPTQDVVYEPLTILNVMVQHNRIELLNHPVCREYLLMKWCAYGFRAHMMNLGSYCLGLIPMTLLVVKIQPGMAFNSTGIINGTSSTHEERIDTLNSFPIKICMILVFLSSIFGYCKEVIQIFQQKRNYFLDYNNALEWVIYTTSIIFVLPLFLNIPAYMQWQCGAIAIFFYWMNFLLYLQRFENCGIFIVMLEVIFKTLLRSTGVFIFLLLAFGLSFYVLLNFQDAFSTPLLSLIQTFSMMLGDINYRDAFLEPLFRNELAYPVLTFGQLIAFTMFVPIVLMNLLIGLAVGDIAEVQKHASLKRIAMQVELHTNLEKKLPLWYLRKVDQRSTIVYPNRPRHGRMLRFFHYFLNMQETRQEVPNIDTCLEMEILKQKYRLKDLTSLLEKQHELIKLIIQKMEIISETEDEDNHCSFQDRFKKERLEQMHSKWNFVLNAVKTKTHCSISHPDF

For series [8], the target named is Transient receptor potential cation channel subfamily A member 1 (Mus musculus, UniProt Q8BLA8). Described as §6. In kind it is cell-based. The gist of the method:
as §5

The target of series [9] is T1, Transient receptor potential cation channel subfamily A member 1. The series can be described thus: Antagonist activity at human TRPA1 expressed in CHO-TREX cells assessed as inhibition of dibenzo[b,f ][1,4]oxazepine-4-carboxamide-induced calcium flux incubated 10 mins prior to dibenzo[b,f ][1,4]oxazepine-4-carboxamide addition by FLIPR assay relative to control. The format is cell-based. The gist of the method:
as §5

A short description of series [10]: Cmax in Wistar rat at 10 mg/kg, po. In kind it is ADME, organism-based. Set-up: dose 10 mg/kg, route oral. The conditions noted are these: in vivo. Summed up: as §1
For series [11], the system named is Mus musculus. Put plainly: Reversal of mustard oil-induced allodynia in C57Bl6 mouse at 10 mg/kg, po administered 48 hrs post mustard oil challenge measured after 1 hr. Also on record: dose 10 mg/kg. In kind it is functional, organism-based. Summed up:
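Male C57Bl6 mice (20-25 g) under isoflurane received intracolonic mustard oil (0.25% in 70% ethanol). Oral vehicle or 3, 10 or 30 mg/kg given 48 h later. Abdominal von Frey filaments (0.02–15 g, ascending, up to 6 s) applied 1 h after dosing; the lowest force giving retraction, jumping, licking or scratching was taken as the threshold.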

The test system of series [12] is CHO-K1. The series can be described thus: Selectivity ratio of IC50 for human TRPV1 expressed in CHOK1 cells to IC50 for human TRPA1 expressed in CHO-TREX cells. In kind it is cell-based. The gist of the method:
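Stable hTRPV1 CHO-K1 and tetracycline-induced (0.5 µg/mL) hTRPA1 CHO-TREX cells were loaded with Fluo4-AM for 90 min at room temperature and read on FLIPR. Antagonist preincubation was 10 min before EC80 agonist: capsaicin 40 nM (TRPV1); cinnamaldehyde 30 µM, AITC 2.5 µM or dibenzoxazepine carboxamide 5 nM (TRPA1). Buffer contained probenecid and BSA. IC50s were fitted from triplicate means of max−min calcium signal.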

Series [13] is described as follows: Cmax in Balb/C mouse at 20 mg/kg, po. In kind it is ADME, organism-based. Set-up: dose 20 mg/kg, route oral. The conditions noted are these: in vivo. Summed up: as §3
Series [14] in a line: Clearance in Wistar rat at 5 mg/kg, iv. Set-up: dose 5 mg/kg, route intravenous. The conditions noted are these: in vivo. The format is ADME, organism-based. The gist of the method:
as §2

Series [15] in a line: Half life in Balb/C mouse at 5 mg/kg, iv. Set-up: dose 5 mg/kg, route intravenous. In kind it is ADME, organism-based. The settings on record: in vivo. The gist of the method:
as §4

Series [16] deals with T2, Transient receptor potential cation channel subfamily V member 3 (Homo sapiens) (UniProt Q8NET8).
T2 sequence (whole entry): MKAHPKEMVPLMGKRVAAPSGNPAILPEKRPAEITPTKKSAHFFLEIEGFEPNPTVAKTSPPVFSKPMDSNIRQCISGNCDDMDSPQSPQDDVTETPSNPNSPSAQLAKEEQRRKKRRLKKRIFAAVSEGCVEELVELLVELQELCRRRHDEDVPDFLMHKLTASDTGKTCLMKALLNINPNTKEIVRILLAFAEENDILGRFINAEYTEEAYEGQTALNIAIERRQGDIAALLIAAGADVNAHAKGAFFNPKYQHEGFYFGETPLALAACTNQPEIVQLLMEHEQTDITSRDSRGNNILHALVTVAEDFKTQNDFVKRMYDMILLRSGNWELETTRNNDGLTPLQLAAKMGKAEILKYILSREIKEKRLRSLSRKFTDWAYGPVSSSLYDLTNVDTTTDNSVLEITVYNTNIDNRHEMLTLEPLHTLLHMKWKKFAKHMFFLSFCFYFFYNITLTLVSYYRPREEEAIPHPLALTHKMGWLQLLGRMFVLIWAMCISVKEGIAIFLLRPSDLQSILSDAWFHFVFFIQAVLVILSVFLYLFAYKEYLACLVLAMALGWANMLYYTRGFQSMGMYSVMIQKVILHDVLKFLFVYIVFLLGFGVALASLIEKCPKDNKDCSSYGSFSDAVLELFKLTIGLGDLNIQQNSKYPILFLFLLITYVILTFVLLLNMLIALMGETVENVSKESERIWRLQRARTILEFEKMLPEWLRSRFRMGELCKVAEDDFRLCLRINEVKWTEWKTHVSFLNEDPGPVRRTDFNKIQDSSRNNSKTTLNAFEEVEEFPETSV
Put plainly: (§7) Antagonist activity at human TRPV3 expressed in CHOK1 cells assessed as inhibition of 2-APB-induced calcium flux incubated 10 mins prior to 2-APB addition by FLIPR assay relative to control. In kind it is cell-based. Set-up: concentration or dose not given beside the values. The conditions noted are these: CHO-K1.

Series [17] deals with T3, Transient receptor potential cation channel subfamily V member 3 (Homo sapiens, UniProt Q8NET8).
T3 sequence (Q8NET8 whole entry): T2 sequence (whole entry)
Described as §7. The format is cell-based, CHO-K1.

Each structure is given as a SMILES string. Calls of active or inactive are those of the source.

Experimental findings from ChEMBL document CHEMBL3297713, “Discovery, optimization, and biological evaluation of 5-(2-(trifluoromethyl)phenyl)indazoles as a novel class of transient receptor potential A1 (TRPA1) antagonists” (J Med Chem, 2014) are described below.

T1 sequence (O75762 whole entry): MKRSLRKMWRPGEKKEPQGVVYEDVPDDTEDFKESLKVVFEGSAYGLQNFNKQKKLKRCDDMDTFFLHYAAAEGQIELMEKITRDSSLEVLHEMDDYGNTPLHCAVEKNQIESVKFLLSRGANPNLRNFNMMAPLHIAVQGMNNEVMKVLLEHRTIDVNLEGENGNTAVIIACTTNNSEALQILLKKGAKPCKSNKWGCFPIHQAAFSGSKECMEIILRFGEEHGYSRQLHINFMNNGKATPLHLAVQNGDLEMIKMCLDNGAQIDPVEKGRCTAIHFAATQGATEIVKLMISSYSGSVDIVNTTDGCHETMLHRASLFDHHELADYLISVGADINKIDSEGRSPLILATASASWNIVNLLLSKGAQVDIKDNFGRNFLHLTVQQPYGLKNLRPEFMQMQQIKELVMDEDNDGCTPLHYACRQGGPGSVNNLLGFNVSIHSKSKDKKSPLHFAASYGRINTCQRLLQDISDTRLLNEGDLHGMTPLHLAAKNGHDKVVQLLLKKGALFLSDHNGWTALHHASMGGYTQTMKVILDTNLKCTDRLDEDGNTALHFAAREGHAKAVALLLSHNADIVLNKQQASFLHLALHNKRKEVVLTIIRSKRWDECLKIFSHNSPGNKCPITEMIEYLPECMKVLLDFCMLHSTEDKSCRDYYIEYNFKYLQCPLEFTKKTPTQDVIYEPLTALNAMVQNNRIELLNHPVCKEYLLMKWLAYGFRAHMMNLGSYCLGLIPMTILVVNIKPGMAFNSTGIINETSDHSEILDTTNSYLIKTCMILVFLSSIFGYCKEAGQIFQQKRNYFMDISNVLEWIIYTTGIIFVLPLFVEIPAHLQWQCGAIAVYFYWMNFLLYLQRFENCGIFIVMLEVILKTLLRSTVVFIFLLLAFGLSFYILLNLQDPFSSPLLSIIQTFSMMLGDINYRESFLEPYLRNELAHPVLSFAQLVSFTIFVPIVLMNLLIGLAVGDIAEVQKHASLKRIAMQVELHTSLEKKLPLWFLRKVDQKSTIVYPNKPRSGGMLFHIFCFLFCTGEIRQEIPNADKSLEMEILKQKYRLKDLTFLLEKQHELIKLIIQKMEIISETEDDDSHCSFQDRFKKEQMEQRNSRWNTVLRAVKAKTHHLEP
Transient receptor potential cation channel subfamily A member 1 (Mus musculus, UniProt Q8BLA8), sequence (Q8BLA8 whole entry): as the sequence (Q8BLA8 whole entry) above

Take `Cc1cc2[nH]ncc2cc1-c1ccccc1C(F)(F)F`: the bioavailability in [1] was found to be 39%; in series [3], 17%. In addition, the Vd in series [2] is 2.39 L/kg; in series [4], 4.07 L/kg. Further, in series [5], the Activity result was “Dose-dependent effect”. The concentration for half-maximal inhibition (IC50) was 18 nM in series [6], 53 nM in series [8], 20 nM in [9] and > 30000 nM in series [17]. Besides, the inhibition in [6] was 99%; in series [7], 100%; in series [9], 100%; in [16], 0%. Further, the Cmax was determined as 3530 nM in series [10] and 1270 nM in series [13]. Besides, the outcome in [11] was Active. Also, the Ratio IC50 in series [12] was > 100. The molecule further had a clearance in [14] of 25.7 mL/min/kg. In [15], the half-life is 3.64 h.
